In ChEMBL document CHEMBL5724801, “EUbOPEN Chemogenomics Library - Multiplex” (2024):
Several values for one entry are separate records, joined by “and”; a condition that tells them apart may be missing. Identical values can stand only once.

Tested on: U2OS
Experiment: Multiplex assay against U2OS
Format: toxicity, cell-based
Details: human
In short: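 Tubulin, mitochondrial-mass and membrane-permeability phenotypes are per cents of healthy-nucleus cells. Cells were gated by CellPathfinder machine learning into Hoechst high-intensity objects or normal cells, normal cells into healthy, pyknosed or fragmented nuclei, and pyknosed cells into mitotic or apoptotic. Before that, live cells stained at seeding with Hoechst33342, BioTracker Green Microtubule Cytoskeleton Dye, MitoTracker Red and Annexin V Alexa Fluor 680 were imaged on a CQ1 microscope at 37°C and 5% CO2 after compound addition.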

[1] = 12 h, 1 µM, compound concentration 1 uM
[2] = 12 h, 10 µM, compound concentration 10 uM
[3] = 24 h, 1 µM, compound concentration 1 uM
[4] = 24 h, 10 µM, compound concentration 10 uM
[5] = 48 h, 1 µM, compound concentration 1 uM
[6] = 48 h, 10 µM, compound concentration 10 uM

Which results are given for CC(C)C[C@H](CO)Nc1nc(S[C@@H](C)c2ccccc2)nc2nc(N)sc12 [AZD-8797]?
Population Apoptotic (%) [1]: 83% and 100%; Population Fragmented Nuclei (%) [1]: 20% and 12%; Population Healthy Nuclei (%) [1]: 65% and 82%; Population Hoechst High Intensity Objects (%) [1]: 3% and 0%; Population Membrane Permeable-Phenotype (%) [1]: 5%; Population Mitochondria Different-Phenotype (%) [1]: 1% and 5%; Population Mitotic Cells (%) [1]: 16% and 0%; Population Normal (%) [1]: 96% and 100%; Population Pyknosed Nuclei (%) [1]: 14% and 5%; Population Tubulin-Different-Phenotype (%) [1]: 2% and 3%; Total Cell Count [1]: 177 and 95; Population Apoptotic (%) [2]: 63% and 78%; Population Fragmented Nuclei (%) [2]: 21% and 9%; Population Healthy Nuclei (%) [2]: 56% and 79%; Population Hoechst High Intensity Objects (%) [2]: 4% and 2%; Population Membrane Permeable-Phenotype (%) [2]: 30% and 10%; Population Mitochondria Different-Phenotype (%) [2]: 12% and 16%; Population Mitotic Cells (%) [2]: 36% and 21%; Population Normal (%) [2]: 95% and 97%; Population Pyknosed Nuclei (%) [2]: 22% and 10%; Total Cell Count [2]: 222 and 135; Population Apoptotic (%) [3]: 81% and 83%; Population Fragmented Nuclei (%) [3]: 20% and 17%; Population Healthy Nuclei (%) [3]: 68% and 77%; Population Hoechst High Intensity Objects (%) [3]: 1% and 0%; Population Membrane Permeable-Phenotype (%) [3]: 2% and 4%; Population Mitochondria Different-Phenotype (%) [3]: 0% and 2%; Population Mitotic Cells (%) [3]: 18% and 16%; Population Normal (%) [3]: 98% and 100%; Population Pyknosed Nuclei (%) [3]: 10% and 4%; Population Tubulin-Different-Phenotype (%) [3]: 2% and 3%; Total Cell Count [3]: 219 and 121; Population Apoptotic (%) [4]: 76% and 100%; Population Fragmented Nuclei (%) [4]: 20% and 7%; Population Healthy Nuclei (%) [4]: 58% and 86%; Population Hoechst High Intensity Objects (%) [4]: 3% and 1%; Population Membrane Permeable-Phenotype (%) [4]: 22% and 9%; Population Mitochondria Different-Phenotype (%) [4]: 12%; Population Mitotic Cells (%) [4]: 24% and 0%; Population Normal (%) [4]: 96% and 98%; Population Tubulin-Different-Phenotype (%) [4]: 13% and 6%; Total Cell Count [4]: 245 and 156; Population Apoptotic (%) [5]: 94% and 100%; Population Fragmented Nuclei (%) [5]: 18% and 15%; Population Healthy Nuclei (%) [5]: 69% and 77%; Population Hoechst High Intensity Objects (%) [5]: 2%; Population Membrane Permeable-Phenotype (%) [5]: 6% and 2%; Population Mitochondria Different-Phenotype (%) [5]: 0% and 2%; Population Mitotic Cells (%) [5]: 5% and 0%; Population Normal (%) [5]: 97%; Population Pyknosed Nuclei (%) [5]: 11% and 6%; Population Tubulin-Different-Phenotype (%) [5]: 2%; Total Cell Count [5]: 352 and 181; Population Apoptotic (%) [6]: 90% and 96%; Population Fragmented Nuclei (%) [6]: 26% and 12%; Population Healthy Nuclei (%) [6]: 54% and 74%; Population Hoechst High Intensity Objects (%) [6]: 4% and 3%; Population Membrane Permeable-Phenotype (%) [6]: 20% and 11%; Population Mitochondria Different-Phenotype (%) [6]: 10% and 5%; Population Mitotic Cells (%) [6]: 9% and 3%; Population Normal (%) [6]: 95% and 96%; Population Pyknosed Nuclei (%) [6]: 19% and 12%; Population Tubulin-Different-Phenotype (%) [6]: 14% and 4%; Total Cell Count [6]: 296 and 218

For Cc1c(-c2cc(-c3ccccc3Cl)no2)cnn1C1CCNCC1.Cl, which “Population Apoptotic (%)” value [1] is on record?
Its value is 35.85% and 50%.

What about the “Population Fragmented Nuclei (%)” value [1] of the same compound?
The value was 2.99% and 1.04%.

What about the “Population Healthy Nuclei (%)” value [1] of the same compound?
Its value is 85.68% and 82.29%.

What about the “Population Hoechst High Intensity Objects (%)” value [1] of the same compound?
Its value is 0%.

And the “Population Membrane Permeable-Phenotype (%)” value [1]?
The value was 0.5% and 3.8%.

And the “Population Mitochondria Different-Phenotype (%)” value [1]?
The value was 0% and 8.86%.

And the “Population Mitotic Cells (%)” value [1]?
Its value is 64.15% and 50%.

And the “Population Normal (%)” value [1]?
Its value is 100%.

What about the “Population Pyknosed Nuclei (%)” value [1] of the same compound?
Its value is 11.32% and 16.67%.

What about the “Population Tubulin-Different-Phenotype (%)” value [1] of the same compound?
The value was 1.5% and 1.9%.

And the “Total Cell Count” value [1]?
The value was 468 and 192.

What about the “Population Apoptotic (%)” value [2] of the same compound?
Its value is 35.61% and 27.88%.

And the “Population Fragmented Nuclei (%)” value [2]?
Its value is 0.94% and 2.96%.

And the “Population Healthy Nuclei (%)” value [2]?
The value was 57.68% and 20%.

And the “Population Hoechst High Intensity Objects (%)” value [2]?
The value was 0%.

And the “Population Membrane Permeable-Phenotype (%)” value [2]?
Its value is 28.26% and 22.22%.

And the “Population Mitotic Cells (%)” value [2]?
The value was 64.39% and 72.12%.

And the “Population Normal (%)” value [2]?
Its value is 100%.

What about the “Population Pyknosed Nuclei (%)” value [2] of the same compound?
Its value is 41.38% and 77.04%.

And the “Population Tubulin-Different-Phenotype (%)” value [2]?
Its value is 85.87% and 88.89%.

What about the “Total Cell Count” value [2] of the same compound?
Its value is 319 and 135.

And the “Population Apoptotic (%)” value [3]?
Its value is 37.5% and 39.02%.

And the “Population Fragmented Nuclei (%)” value [3]?
The value was 2.05% and 3.23%.

What about the “Population Healthy Nuclei (%)” value [3] of the same compound?
Its value is 87.85% and 80.24%.

And the “Population Hoechst High Intensity Objects (%)” value [3]?
Its value is 0%.

What about the “Population Membrane Permeable-Phenotype (%)” value [3] of the same compound?
Its value is 0.18% and 2.01%.

What about the “Population Mitochondria Different-Phenotype (%)” value [3] of the same compound?
Its value is 0.18% and 7.54%.

And the “Population Mitotic Cells (%)” value [3]?
Its value is 62.5% and 60.98%.

And the “Population Normal (%)” value [3]?
The value was 100%.

What about the “Population Pyknosed Nuclei (%)” value [3] of the same compound?
The value was 10.09% and 16.53%.

What about the “Population Tubulin-Different-Phenotype (%)” value [3] of the same compound?
Its value is 1.08% and 1.51%.

What about the “Total Cell Count” value [3] of the same compound?
The value was 634 and 248.

And the “Population Apoptotic (%)” value [4]?
Its value is 38.83% and 47.71%.

What about the “Population Fragmented Nuclei (%)” value [4] of the same compound?
The value was 2.56% and 6.16%.

What about the “Population Healthy Nuclei (%)” value [4] of the same compound?
Its value is 49.23% and 19.18%.

What about the “Population Hoechst High Intensity Objects (%)” value [4] of the same compound?
The value was 0% and 0.68%.

What about the “Population Membrane Permeable-Phenotype (%)” value [4] of the same compound?
Its value is 21.88% and 17.86%.

And the “Population Mitotic Cells (%)” value [4]?
The value was 61.17% and 52.29%.

And the “Population Normal (%)” value [4]?
The value was 100% and 99.32%.

What about the “Population Pyknosed Nuclei (%)” value [4] of the same compound?
Its value is 48.21% and 74.66%.

And the “Population Tubulin-Different-Phenotype (%)” value [4]?
Its value is 79.17% and 60.71%.

And the “Total Cell Count” value [4]?
The value was 390 and 147.

And the “Population Apoptotic (%)” value [5]?
Its value is 42.02% and 57.78%.

And the “Population Fragmented Nuclei (%)” value [5]?
Its value is 2.39% and 2.74%.

What about the “Population Healthy Nuclei (%)” value [5] of the same compound?
The value was 86.66% and 84.93%.

What about the “Population Hoechst High Intensity Objects (%)” value [5] of the same compound?
Its value is 0%.

What about the “Population Membrane Permeable-Phenotype (%)” value [5] of the same compound?
Its value is 1.59% and 2.58%.

What about the “Population Mitochondria Different-Phenotype (%)” value [5] of the same compound?
The value was 0.11% and 7.74%.

And the “Population Mitotic Cells (%)” value [5]?
The value was 57.98% and 42.22%.

And the “Population Normal (%)” value [5]?
The value was 100%.

What about the “Population Pyknosed Nuclei (%)” value [5] of the same compound?
Its value is 10.95% and 12.33%.

What about the “Population Tubulin-Different-Phenotype (%)” value [5] of the same compound?
The value was 2.23% and 3.55%.

And the “Total Cell Count” value [5]?
The value was 1087 and 365.

What about the “Population Apoptotic (%)” value [6] of the same compound?
Its value is 59.43% and 95.93%.

And the “Population Fragmented Nuclei (%)” value [6]?
The value was 1.36% and 2.17%.

What about the “Population Hoechst High Intensity Objects (%)” value [6] of the same compound?
The value was 0.68% and 0%.

What about the “Population Normal (%)” value [6] of the same compound?
The value was 99.32% and 100%.

What about the “Population Pyknosed Nuclei (%)” value [6] of the same compound?
The value was 55.33% and 89.13%.

What about the “Population Tubulin-Different-Phenotype (%)” value [6] of the same compound?
Its value is 49.21% and 50%.
